Series [1] is filed under the species Rattus norvegicus. Description: Antagonist activity expressed as the effective dose that reduces the response to 2x units to equal response to 1x units of agonist (vasopressor assay). The format is functional. Put shortly:
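Vasopressor antagonism measured in anesthetized, dibenamine-treated rats, with arginine-vasopressin (408 IU/mg) as the challenging agonist. Potency is given as the effective dose (ED), the antagonist dose in nmol/kg body weight.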

In series [2] the test system is Rattus norvegicus. Put plainly: Agonistic activity was determined according to a four-point dosage schedule in anesthetized rat (vasopressor assay). The format is functional.
Series [3] has as its system Rattus norvegicus. Description: Antidiuretic potency was tested in rat by intravenous injection and the change of conductivity of secreted urine was measured (antagonistic experiment). It counts as functional. Put shortly:
(§1)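 Antidiuretic assay in anesthetized female Sprague-Dawley rats, with compounds given by intravenous injection. The change in conductivity of secreted urine was the effect parameter in both agonist and antagonist runs. Arginine-vasopressin (408 IU/mg) was the standard for agonism and the agonist in antagonism runs.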

Series [4] deals with Rattus norvegicus. Description: Antidiuretic potency was tested in rat by intravenous injection and the change of conductivity of secreted urine was measured (agonistic experiment). It counts as functional. The gist of the method: as §1
In series [5] the test system is Rattus norvegicus. Put plainly: Antidiuretic potency was tested in rat by intravenous injection and the change of conductivity of secreted urine was measured (antagonistic experiment); Weak, inconsistent. It counts as functional, organism-based. Put shortly: as §1
Series [6] in a line: The time for complete recovery of the AVP effect was measured. It counts as ADME.

Structures are written as SMILES. *1 amine or outer side, *2 acyl side, *3 side chain or, on linkers, in order; H or OH if unused. Where a SMILES comes first, the peptide text is derived from it. Bridges are numbered along the chain shown (N, C = ends). [ ]: non-standard residue; d: D form. X9 = O=C(CC1(S[*:3])CCC(c2ccccc2)CC1)[C@H](Cc1ccc(O)cc1)N([C@@H](Cc1ccccc1)C(=O)[*:2])[*:1]; X5 = CN1CCC(CC(=O)[C@H](Cc2ccc(O)cc2)N([C@@H](Cc2ccccc2)C(=O)[*:2])[*:1])(S[*:3])CC1; X8 = CC1CCC(CC(=O)[C@H](Cc2ccc(O)cc2)N([C@@H](Cc2ccccc2)C(=O)[*:2])[*:1])(S[*:3])CC1; X1 = CC(C)(C)C1CCC(CC(=O)[*:1])(S[*:2])CC1; X4 = O=C(CC1(S[*:2])CCC(c2ccccc2)CC1)[*:1]; X2 = CC1CCC(CC(=O)[*:1])(S[*:2])CC1; X3 = CN1CCC(CC(=O)[*:1])(S[*:2])CC1; X6 = O=C(CC1(S[*:2])CCCCC1)[*:1] Some results are limits rather than exact numbers.

Regarding `CN1CCC2(CC1)CC(=O)[C@H](Cc1ccc(O)cc1)N[C@@H](Cc1ccccc1)C(=O)N[C@@H](CCC(N)=O)C(=O)N[C@@H](CC(N)=O)C(=O)N[C@H](C(=O)N1CCC[C@H]1C(=O)N[C@@H](CCCN=C(N)N)C(=O)NCC(N)=O)CSS2` (H-[X5]QNCPRG-NH2; disulfide 1-4), the ED in the series filed under Rattus norvegicus [1] was 0 nmol/kg. In addition, the Agonism came out at 0.4 IU mg-1 in the series on Rattus norvegicus [2] and 0.87 IU mg-1 in the series on Rattus norvegicus [4]. In the series on Rattus norvegicus [3], this compound returned an Antagonism of 0.
`CC1CCC2(CC1)CC(=O)[C@H](Cc1ccc(O)cc1)N[C@@H](Cc1ccccc1)C(=O)N[C@@H](CCC(N)=O)C(=O)N[C@@H](CC(N)=O)C(=O)N[C@H](C(=O)N1CCC[C@H]1C(=O)N[C@@H](CCCN=C(N)N)C(=O)NCC(N)=O)CSS2` (some centres undefined) (H-[X8]QNCPRG-NH2; disulfide 1-4): the Antagonism entry in the series with Rattus norvegicus [5] was “Weak”.
Same read-out and setting: next, `NC(=O)CC[C@@H]1NC(=O)[C@H](Cc2ccccc2)N[C@@H](Cc2ccc(O)cc2)C(=O)CC2(CCC(c3ccccc3)CC2)SSC[C@@H](C(=O)N2CCC[C@H]2C(=O)N[C@@H](CCCN=C(N)N)C(=O)NCC(N)=O)NC(=O)[C@H](CC(N)=O)NC1=O` (some centres undefined) (H-[X9]QNCPRG-NH2; disulfide 1-4): “Weak”.
Regarding `COc1ccc(C[C@@H]2NC(=O)CC3(CCC(C(C)(C)C)CC3)SSC[C@@H](C(=O)N3CCC[C@H]3C(=O)N[C@@H](CCCN=C(N)N)C(=O)NCC(N)=O)NC(=O)[C@H](CC(N)=O)NC(=O)[C@H](CCC(N)=O)NC(=O)[C@H](Cc3ccccc3)NC2=O)cc1` (some centres undefined) (Y(Me)FQNCPRG-NH2; linker N-5 via X1) [listing 1 of 2 here], in series [6], the Time is more than 115 min.
`COc1ccc(C[C@@H]2NC(=O)CC3(CCC(C(C)(C)C)CC3)SSC[C@@H](C(=O)N3CCC[C@H]3C(=O)N[C@@H](CCCN=C(N)N)C(=O)NCC(N)=O)NC(=O)[C@H](CC(N)=O)NC(=O)[C@H](CCC(N)=O)NC(=O)[C@H](Cc3ccccc3)NC2=O)cc1` (some centres undefined) (Y(Me)FQNCPRG-NH2; linker N-5 via X1) [listing 2 of 2 here] had an ED in the series filed under Rattus norvegicus [1] of 1 nmol/kg. Also, the Agonism is recorded as 0 IU mg-1 in the series on Rattus norvegicus [2] and 0.095 IU mg-1 with Rattus norvegicus [4]. The Antagonism in the series on Rattus norvegicus [3] is reported as 0.
Compound `COc1ccc(C[C@@H]2NC(=O)CC3(CCC(C)CC3)SSC[C@@H](C(=O)N3CCC[C@H]3C(=O)N[C@@H](CCCN=C(N)N)C(=O)NCC(N)=O)NC(=O)[C@H](CC(N)=O)NC(=O)[C@H](CCC(N)=O)NC(=O)[C@H](Cc3ccccc3)NC2=O)cc1` (some centres undefined) (Y(Me)FQNCPRG-NH2; linker N-5 via X2) [listing 1 of 2 here] came in with a Time in series [6] of more than 140 min.
`COc1ccc(C[C@@H]2NC(=O)CC3(CCC(C)CC3)SSC[C@@H](C(=O)N3CCC[C@H]3C(=O)N[C@@H](CCCN=C(N)N)C(=O)NCC(N)=O)NC(=O)[C@H](CC(N)=O)NC(=O)[C@H](CCC(N)=O)NC(=O)[C@H](Cc3ccccc3)NC2=O)cc1` (some centres undefined) (Y(Me)FQNCPRG-NH2; linker N-5 via X2) [listing 2 of 2 here] returned an ED in the series listed under Rattus norvegicus [1] of 1.5 nmol/kg. For the same compound, the Agonism with Rattus norvegicus [2] is listed as 0 IU mg-1; with Rattus norvegicus [4], 0.7 IU mg-1. The Antagonism in the series on Rattus norvegicus [3] is 0.
In series [6], `COc1ccc(C[C@@H]2NC(=O)CC3(CCN(C)CC3)SSC[C@@H](C(=O)N3CCC[C@H]3C(=O)N[C@@H](CCCN=C(N)N)C(=O)NCC(N)=O)NC(=O)[C@H](CC(N)=O)NC(=O)[C@H](CCC(N)=O)NC(=O)[C@H](Cc3ccccc3)NC2=O)cc1` (Y(Me)FQNCPRG-NH2; linker N-5 via X3) [listing 1 of 2 here] displayed a Time of 110 min.
Compound `COc1ccc(C[C@@H]2NC(=O)CC3(CCN(C)CC3)SSC[C@@H](C(=O)N3CCC[C@H]3C(=O)N[C@@H](CCCN=C(N)N)C(=O)NCC(N)=O)NC(=O)[C@H](CC(N)=O)NC(=O)[C@H](CCC(N)=O)NC(=O)[C@H](Cc3ccccc3)NC2=O)cc1` (Y(Me)FQNCPRG-NH2; linker N-5 via X3) [listing 2 of 2 here] registered an ED in the series filed under Rattus norvegicus [1] of 3.6 nmol/kg. Besides, the results for the Agonism with Rattus norvegicus [2] and in the series on Rattus norvegicus [4] were 0 IU mg-1 and 0.23 IU mg-1, respectively.
With `COc1ccc(C[C@@H]2NC(=O)CC3(CCC(c4ccccc4)CC3)SSC[C@@H](C(=O)N3CCC[C@H]3C(=O)N[C@@H](CCCN=C(N)N)C(=O)NCC(N)=O)NC(=O)[C@H](CC(N)=O)NC(=O)[C@H](CCC(N)=O)NC(=O)[C@H](Cc3ccccc3)NC2=O)cc1` (some centres undefined) (Y(Me)FQNCPRG-NH2; linker N-5 via X4) [listing 1 of 2 here], the Time in series [6] was more than 180 min.
`COc1ccc(C[C@@H]2NC(=O)CC3(CCC(c4ccccc4)CC3)SSC[C@@H](C(=O)N3CCC[C@H]3C(=O)N[C@@H](CCCN=C(N)N)C(=O)NCC(N)=O)NC(=O)[C@H](CC(N)=O)NC(=O)[C@H](CCC(N)=O)NC(=O)[C@H](Cc3ccccc3)NC2=O)cc1` (some centres undefined) (Y(Me)FQNCPRG-NH2; linker N-5 via X4) [listing 2 of 2 here] yielded an ED in the series filed under Rattus norvegicus [1] of 2 nmol/kg. In addition, the results for the Agonism with Rattus norvegicus [2] and in the series with Rattus norvegicus [4] were 0 IU mg-1 and 1.6 IU mg-1, respectively.
In the case of `COc1ccc(C[C@@H]2NC(=O)CC3(CCCCC3)SSC[C@@H](C(=O)N3CCC[C@H]3C(=O)N[C@@H](CCCN=C(N)N)C(=O)NCC(N)=O)NC(=O)[C@H](CC(N)=O)NC(=O)[C@H](CCC(N)=O)NC(=O)[C@H](Cc3ccccc3)NC2=O)cc1` (Y(Me)FQNCPRG-NH2; linker N-5 via X6) [listing 1 of 2 here], the Time in series [6] was 126 min.
For the compound `COc1ccc(C[C@@H]2NC(=O)CC3(CCCCC3)SSC[C@@H](C(=O)N3CCC[C@H]3C(=O)N[C@@H](CCCN=C(N)N)C(=O)NCC(N)=O)NC(=O)[C@H](CC(N)=O)NC(=O)[C@H](CCC(N)=O)NC(=O)[C@H](Cc3ccccc3)NC2=O)cc1` (Y(Me)FQNCPRG-NH2; linker N-5 via X6) [listing 2 of 2 here], the Agonism in the series with Rattus norvegicus [2] is listed as 0 IU mg-1.
Consider `CC(C)(C)C1CCC2(CC1)CC(=O)N[C@@H](Cc1ccc(O)cc1)C(=O)N[C@@H](Cc1ccccc1)C(=O)N[C@@H](CCC(N)=O)C(=O)N[C@@H](CC(N)=O)C(=O)N[C@H](C(=O)N1CCC[C@H]1C(=O)N[C@@H](CCCN=C(N)N)C(=O)NCC(N)=O)CSS2` (some centres undefined) (YFQNCPRG-NH2; linker N-5 via X1) [listing 1 of 2 here], for which the Time in series [6] was 125 min.
On to `CC(C)(C)C1CCC2(CC1)CC(=O)N[C@@H](Cc1ccc(O)cc1)C(=O)N[C@@H](Cc1ccccc1)C(=O)N[C@@H](CCC(N)=O)C(=O)N[C@@H](CC(N)=O)C(=O)N[C@H](C(=O)N1CCC[C@H]1C(=O)N[C@@H](CCCN=C(N)N)C(=O)NCC(N)=O)CSS2` (some centres undefined) (YFQNCPRG-NH2; linker N-5 via X1) [listing 2 of 2 here], for which the ED in the series filed under Rattus norvegicus [1] was 2 nmol/kg. Further, the Agonism in the series on Rattus norvegicus [2] came out at 0.04 IU mg-1; with Rattus norvegicus [4] it was 0.13 IU mg-1. Also, the Antagonism in the series with Rattus norvegicus [3] was found to be 0.
In turn, `CC1CCC2(CC1)CC(=O)N[C@@H](Cc1ccc(O)cc1)C(=O)N[C@@H](Cc1ccccc1)C(=O)N[C@@H](CCC(N)=O)C(=O)N[C@@H](CC(N)=O)C(=O)N[C@H](C(=O)N1CCC[C@H]1C(=O)N[C@@H](CCCN=C(N)N)C(=O)NCC(N)=O)CSS2` (some centres undefined) (YFQNCPRG-NH2; linker N-5 via X2) [listing 1 of 2 here] came in with a Time in series [6] of 214 min.
In turn, `CC1CCC2(CC1)CC(=O)N[C@@H](Cc1ccc(O)cc1)C(=O)N[C@@H](Cc1ccccc1)C(=O)N[C@@H](CCC(N)=O)C(=O)N[C@@H](CC(N)=O)C(=O)N[C@H](C(=O)N1CCC[C@H]1C(=O)N[C@@H](CCCN=C(N)N)C(=O)NCC(N)=O)CSS2` (some centres undefined) (YFQNCPRG-NH2; linker N-5 via X2) [listing 2 of 2 here] yielded an ED in the series listed under Rattus norvegicus [1] of 1.04 nmol/kg. The Agonism in the series on Rattus norvegicus [2] is 0 IU mg-1; with Rattus norvegicus [4], 0.14 IU mg-1.
On to `NC(=O)CC[C@@H]1NC(=O)[C@H](Cc2ccccc2)NC(=O)[C@H](Cc2ccc(O)cc2)NC(=O)CC2(CCC(c3ccccc3)CC2)SSC[C@@H](C(=O)N2CCC[C@H]2C(=O)N[C@@H](CCCN=C(N)N)C(=O)NCC(N)=O)NC(=O)[C@H](CC(N)=O)NC1=O` (some centres undefined) (YFQNCPRG-NH2; linker N-5 via X4) [listing 1 of 2 here], for which the Time in series [6] is more than 180 min.
In turn, `NC(=O)CC[C@@H]1NC(=O)[C@H](Cc2ccccc2)NC(=O)[C@H](Cc2ccc(O)cc2)NC(=O)CC2(CCC(c3ccccc3)CC2)SSC[C@@H](C(=O)N2CCC[C@H]2C(=O)N[C@@H](CCCN=C(N)N)C(=O)NCC(N)=O)NC(=O)[C@H](CC(N)=O)NC1=O` (some centres undefined) (YFQNCPRG-NH2; linker N-5 via X4) [listing 2 of 2 here] registered an ED in the series listed under Rattus norvegicus [1] of 2 nmol/kg. For the same compound, the Agonism turned out to be 0 IU mg-1 with Rattus norvegicus [2] and 0.44 IU mg-1 in the series with Rattus norvegicus [4].

Values taken from ChEMBL document CHEMBL1124057, “Synthesis of arginine-vasopressins, modified in positions 1 and 2, as antagonists of the vasopressor response to the parent hormone” (J Med Chem, 1988).
